According to ChEMBL document CHEMBL1126664, “Pyrazoline bisphosphonate esters as novel antiinflammatory and antiarthritic agents” (1993):

How the values were obtained:
Mus musculus [1] = experiment: Inhibition of delayed type hypersensitivity granuloma results at 100 mg/kg in wet weight; format: functional
Method in brief: (§1)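 Groups of 10 female CF-1 mice (25 g) were sensitised sc over the inguinal lymph node with mBSA emulsion in Freund's incomplete adjuvant plus dextran. Two mBSA-soaked hydroxyapatite disks were implanted per mouse. Sc dosing ran daily from implantation to day 9, then granulomas were excised for wet and dry weights. Student's paired t test.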

Mus musculus [2] = experiment: Inhibition of delayed type hypersensitivity granuloma results at 100 mg/kg in dry weight; format: functional; method in brief: as §1
Mus musculus [3] = experiment: Inhibition of antigen-induced arthritis (AIA) in mice at the dose of 25 mg/kg in the non-injected paw; format: functional
Mus musculus [4] = experiment: Inhibition of delayed type hypersensitivity granuloma results at 50 mg/kg in wet weight; format: functional; method in brief: as §1
Mus musculus [5] = experiment: Inhibition of delayed type hypersensitivity granuloma results at 25 mg/kg in dry weight; format: functional; method in brief: as §1
Mus musculus [6] = experiment: Inhibition of antigen-induced arthritis (AIA) in mice at the dose of 100 mg/kg in the non-injected paw; format: functional
Rattus norvegicus [7] = experiment: Inhibition of rat adjuvant-induced arthritis (AIP) at the dose of 60 mg/kg in the non-injected paw; format: functional
Method in brief: (§2)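 Rats received adjuvant (M. tuberculosis in mineral oil) into the left hindpaw on day 0. Compounds in sterile saline, pH 7.0, were given sc once daily for 28 days, with sc vehicle arthritic controls. Paw volume change in injected and noninjected hindpaws was measured on day 28 by mercury-displacement plethysmography.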

Mus musculus [8] = experiment: Inhibition of delayed type hypersensitivity granuloma at 25 mg/kg in wet weight; format: functional; method in brief: as §1
Rattus norvegicus [9] = experiment: Inhibition of rat adjuvant-induced arthritis (AIP) at the dose of 5 mg/kg in the non-injected paw; format: functional; method in brief: as §2
Mus musculus [10] = experiment: Inhibition of antigen-induced arthritis (AIA) in mice at the dose of 50 mg/kg in the non-injected paw; format: functional
Rattus norvegicus [11] = experiment: Inhibition of rat adjuvant induced polyarthritis (AIP) at the dose of 60 mg/kg in the injected paw; format: functional; method in brief: as §2
Rattus norvegicus [12] = experiment: Inhibition of rat adjuvant-induced arthritis (AIP) at the dose of 15 mg/kg in the non-injected paw; format: functional; method in brief: as §2
Rattus norvegicus [13] = experiment: (§3) Inhibition of rat adjuvant induced polyarthritis (AIP) at the dose of 5 mg/kg in the injected paw; format: functional; method in brief: as §2
Rattus norvegicus [14] = experiment: Inhibition of rat adjuvant-induced arthritis (AIP) at the dose of 100 mg/kg in the non-injected paw; format: functional; method in brief: as §2
Mus musculus [15] = experiment: Inhibition of delayed type hypersensitivity granuloma results at 50 mg/kg in dry weight; format: functional; method in brief: as §1
Rattus norvegicus [16] = experiment: Inhibition of rat adjuvant induced polyarthritis (AIP) at the dose of 100 mg/kg in the injected paw; format: functional; method in brief: as §2
Rattus norvegicus [17] = experiment: (§4) Inhibition of rat adjuvant induced polyarthritis (AIP) at the dose of 15 mg/kg in the injected paw; format: functional; method in brief: as §2
Mus musculus [18] = experiment: Inhibition of antigen-induced arthritis (AIA) in mice at the dose of 100 mg/kg; format: functional
Method in brief: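 Mice were immunised, boosted after 7 days, and challenged 14 days later with 200 μg mBSA in saline into the left rear stifle joint. Dosing was sc in saline at pH 7.0, 5 of 7 days, from challenge (day 0) to day 28. H&E sagittal joint sections were graded 1–5 each for soft tissue inflammation, pannus, and cartilage and bone erosion, then summed (max 20). One-way ANOVA vs vehicle.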

Rattus norvegicus [19] = experiment: Inhibition of rat adjuvant induced arthritis (AIP) at the dose of 15 mg/kg in the non-injected paw; format: functional; method in brief: as §2
Rattus norvegicus [20] = experiment: Inhibition of rat adjuvant induced arthritis (AIP) at the dose of 100 mg/kg in the non-injected paw; format: functional; method in brief: as §2
Mus musculus [21] = experiment: Inhibition of delayed type hypersensitivity granuloma results at 200 mg/kg in dry weight; format: functional; method in brief: as §1
Mus musculus [22] = experiment: Inhibition of delayed type hypersensitivity granuloma results at 200 mg/kg in wet weight; format: functional; method in brief: as §1
Mus musculus [23] = experiment: Inhibition of antigen-induced polyarthritis (AIP) in mice at the dose of 100 mg/kg; format: functional
Method in brief: (§5)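 Murine antigen-induced arthritis: mice immunized with mBSA (with M. tuberculosis), boosted at 7 days, and challenged 14 days later with 200 μg mBSA in saline into the left rear stifle joint. Dosed sc (scruff; saline vehicle, pH 7.0) 5 of 7 days from day 0 to 28. H&E sagittal joint sections scored 1–5 each for inflammation, pannus, and cartilage/bone erosion, summed to a global score (max 20). One-way ANOVA versus vehicle.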

Rattus norvegicus [24] = experiment: Inhibition of rat adjuvant induced polyarthritis (AIP) at the dose of 30 mg/kg in the non-injected paw; format: functional
Method in brief: (§6)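 Rat adjuvant arthritis induced by M. tuberculosis in mineral oil into the left hindpaw on day 0. Dosed sc once daily for 28 days in sterile saline adjusted to pH 7.0. Change in paw volume of the injected and noninjected hindpaws measured on day 28 by mercury-displacement plethysmography, giving % inhibition versus the sc vehicle arthritic control.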

Rattus norvegicus [25] = experiment: Inhibition of adjuvant-induced polyarthritis (AIP) in rats at the dose of 5 mg/kg in the non-injected paw
Rattus norvegicus [26] = experiment: as §4; format: functional; method in brief: as §6; remark: listed apart in the source
Rattus norvegicus [27] = experiment: Inhibition of rat adjuvant induced polyarthritis (AIP) at the dose of 30 mg/kg in the injected paw; format: functional; method in brief: as §6
Rattus norvegicus [28] = experiment: as §3; format: functional; method in brief: as §6; remark: listed apart in the source
Mus musculus [29] = experiment: Inhibition of antigen-induced polyarthritis (AIP) in mice at the dose of 200 mg/kg; format: functional; method in brief: as §5
Rattus norvegicus [30] = experiment: Inhibition of rat adjuvant induced polyarthritis (AIP) at the dose of 10 mg/kg in the injected paw; format: functional; method in brief: as §6
Rattus norvegicus [31] = experiment: Inhibition of adjuvant-induced polyarthritis (AIP) in rats at the dose of 10 mg/kg in the non-injected paw
Mus musculus [32] = experiment: Inhibition of antigen-induced polyarthritis (AIP) in mice at the dose of 30 mg/kg; format: functional; method in brief: as §5
Mus musculus [33] = experiment: Inhibition of antigen-induced polyarthritis (AIP) in mice at the dose of 50 mg/kg; format: functional; method in brief: as §5
Mus musculus [34] = experiment: Inhibition of antigen-induced polyarthritis (AIP) in mice at the dose of 5 mg/kg; format: functional; method in brief: as §5
Rattus norvegicus [35] = experiment: Inhibition of rat adjuvant induced polyarthritis (AIP) at the dose of 15 mg/kg in the non-injected paw; format: functional; method in brief: as §6
Mus musculus [36] = experiment: Inhibition of antigen-induced polyarthritis (AIP) in mice at the dose of 15 mg/kg; format: functional; method in brief: as §5

O=C(C1=NNC(P(=O)(O)O)(P(=O)(O)O)C1)c1ccccc1
inhibition in vivo at 100 mg/kg (Mus musculus [1]): 18%
inhibition in vivo at 100 mg/kg (Mus musculus [2]): 19%

CCOP(=O)(OCC)C1(P(=O)(OCC)OCC)CC(C(=O)c2cccc(F)c2)=NN1
inhibition in vivo at 25 mg/kg (Mus musculus [3]): 42%
inhibition in vivo at 50 mg/kg (Mus musculus [4]): 45%
inhibition in vivo at 100 mg/kg (Mus musculus [1]): 58%
inhibition in vivo at 25 mg/kg (Mus musculus [5]): 49%
inhibition in vivo at 100 mg/kg (Mus musculus [6]): 55%
inhibition in vivo at 60 mg/kg (Rattus norvegicus [7]): 46%
inhibition in vivo at 25 mg/kg (Mus musculus [8]): 42%
inhibition in vivo at 5 mg/kg (Rattus norvegicus [9]): 0%
inhibition in vivo at 50 mg/kg (Mus musculus [10]): 52%
inhibition in vivo at 60 mg/kg (Rattus norvegicus [11]): 8%
inhibition in vivo at 15 mg/kg (Rattus norvegicus [12]): 46%
inhibition in vivo at 5 mg/kg (Rattus norvegicus [13]): 0%
inhibition in vivo at 100 mg/kg (Mus musculus [2]): 65%
inhibition in vivo at 100 mg/kg (Rattus norvegicus [14]): 55%
inhibition in vivo at 50 mg/kg (Mus musculus [15]): 51%
inhibition in vivo at 100 mg/kg (Rattus norvegicus [16]): 22%
inhibition in vivo at 15 mg/kg (Rattus norvegicus [17]): 4%

CCOP(=O)(OCC)C1(P(=O)(OCC)OCC)CC(C(=O)c2ccccc2)=NN1C
inhibition in vivo at 100 mg/kg (Mus musculus [1]): 11%
inhibition in vivo at 100 mg/kg (Mus musculus [2]): 8%

CCOP(=O)(OCC)C1(P(=O)(OCC)OCC)CC(C(=O)c2ccccc2C)=NN1
inhibition in vivo at 100 mg/kg (Mus musculus [1]): 37%
inhibition in vivo at 100 mg/kg (Mus musculus [18]): 8%
inhibition in vivo at 100 mg/kg (Mus musculus [2]): 48%
inhibition in vivo at 15 mg/kg (Rattus norvegicus [19]): 49%
inhibition in vivo at 100 mg/kg (Rattus norvegicus [16]): 9%
inhibition in vivo at 100 mg/kg (Rattus norvegicus [20]): 66%
inhibition in vivo at 15 mg/kg (Rattus norvegicus [17]): 18%

CCOP(=O)(OCC)C1(P(=O)(OCC)OCC)CC(C(=O)c2ccccc2)=NN1CC(=O)OC
inhibition in vivo at 100 mg/kg (Mus musculus [1]): 1%
inhibition in vivo at 100 mg/kg (Mus musculus [2]): 1%

O=C(C1=NNC(P(=O)(O)O)(P(=O)(O)O)C1)C1CCCCC1
inhibition in vivo at 100 mg/kg (Mus musculus [1]): 1%
inhibition in vivo at 100 mg/kg (Mus musculus [2]): 16%

CCOP(=O)(OCC)C1(P(=O)(OCC)OCC)CC(C(=O)CC)=NN1
inhibition in vivo at 200 mg/kg (Mus musculus [21]): 35%
inhibition in vivo at 200 mg/kg (Mus musculus [22]): 28%

CCOP(=O)(OCC)C1(P(=O)(OCC)OCC)CC(C(=O)c2ccc(C)cc2)=NN1
inhibition in vivo at 100 mg/kg (Mus musculus [1]): 20%
inhibition in vivo at 100 mg/kg (Mus musculus [2]): 22%

CCOP(=O)(OCC)C1(P(=O)(OCC)OCC)CC(C(=O)c2ccccc2)=NN1CCCN1N=C(C(=O)c2ccccc2)CC1(P(=O)(OCC)OCC)P(=O)(OCC)OCC
inhibition in vivo at 100 mg/kg (Mus musculus [1]): 10%
inhibition in vivo at 100 mg/kg (Mus musculus [2]): 5%

O=P(O)(O)C(Cl)(Cl)P(=O)(O)O [CLODRONIC ACID]
inhibition in vivo at 100 mg/kg (Mus musculus [23]): 51%
inhibition in vivo at 30 mg/kg (Rattus norvegicus [24]): 54%
inhibition in vivo at 5 mg/kg (Rattus norvegicus [25]): 51%
inhibition in vivo at 100 mg/kg (Mus musculus [1]): 45%
inhibition in vivo at 15 mg/kg (Rattus norvegicus [26]): 33%
inhibition in vivo at 30 mg/kg (Rattus norvegicus [27]): 36%
inhibition in vivo at 5 mg/kg (Rattus norvegicus [28]): 21%
inhibition in vivo at 200 mg/kg (Mus musculus [29]): 52%
inhibition in vivo at 10 mg/kg (Rattus norvegicus [30]): 38%
inhibition in vivo at 10 mg/kg (Rattus norvegicus [31]): 61%
inhibition in vivo at 30 mg/kg (Mus musculus [32]): 46%
inhibition in vivo at 50 mg/kg (Mus musculus [33]): 46%
inhibition in vivo at 5 mg/kg (Mus musculus [34]): 4%
inhibition in vivo at 15 mg/kg (Rattus norvegicus [35]): 70%
inhibition in vivo at 15 mg/kg (Mus musculus [36]): 46%
inhibition in vivo at 100 mg/kg (Mus musculus [2]): 47%
